Laboratory results reported in ChEMBL document CHEMBL3244186, “Synthesis and evaluation of the thiosemicarbazone, dithiocarbazonate, and 2'-pyrazinylhydrazone of pyrazinecarboxaldehyde as agents for the treatment of iron overload” (J Med Chem, 1979).

Tests used:
[1] = Iron chelating activity assessed as removal of [59]-Fe from [59]-Fe-labeled transferrin at 1 mM measured per hr by spectrometric analysis; format: physicochemical; settings: 1000 µM
Outline: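 About 10^6 cpm of 59Fe-labeled transferrin in 1.0 mL of 0.1 M Hepes (pH 7.00), inside a dialysis sack, dialyzed at room temperature against 25.0 mL of 1.00 mM ligand in the same buffer. Dialysate aliquots of 1.00 mL taken at intervals were gamma-counted (800-1400 keV window). Initial release rates were derived from these counts.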

Mus musculus [2] = assay: Iron chelating activity in iron-overloaded BDF1 mouse assessed as iron level in heart at 80 mg/kg, ip treated from day 8 to 13 after erythrocyte suspension injection on day 1, 3 and 5 by atomic absorption spectroscopic analysis; format: functional; settings: route intraperitoneal
Outline: (§1)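 Iron-loaded male BDF1 mice (10 per group) given ip drug in EtOH/Tween 80/saline vehicle daily on days 8-13. On day 15, under Et2O, mice were exsanguinated. Organs were washed, frozen, thawed, weighed and homogenized in 0.014 M NaCl made with iron-free water; supernatant iron was measured by AAS, as μg/mouse. Mean ± SD; t test versus iron-loaded vehicle control.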

Mus musculus [3] = assay: Iron chelating activity in iron-overloaded BDF1 mouse assessed as daily urinary iron level at 40 mg/kg, ip treated from day 8 to 13 after erythrocyte suspension injection on day 1, 3 and 5 by atomic absorption spectroscopic analysis; format: functional, Urine; settings: route intraperitoneal
[4] = Binding affinity to FeSO4 assessed as stability constant at pH 7.4 after 1 hr; format: physicochemical; settings: pH 7.4, 1 h
Outline: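 Continuous-variation (Job) method: iron and ligand solutions diluted after 1 h to 10.00 mL with 50 mM barbital buffer (pH 7.4), all containing 0.100 M KNO3. Visible absorbance at λmax was read at several times to confirm equilibrium. Absorbance was plotted against metal/(metal + ligand) to give the stoichiometry and minimum stability constant.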

Mus musculus [5] = assay: Iron chelating activity in iron-overloaded BDF1 mouse assessed as transferrin saturation at 40 mg/kg, ip treated from day 8 to 13 after erythrocyte suspension injection on day 1, 3 and 5 relative to control; format: functional; settings: route intraperitoneal
Outline: (§2)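 Iron-loaded male BDF1 mice (10 per group) received ip drug daily on days 8-13, with non-loaded and iron-loaded vehicle-treated control groups. On day 15, blood collected by cardiac puncture under Et2O was pooled per group. Percent transferrin saturation was measured with a standard hematologic kit.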

Mus musculus [6] = assay: Iron chelating activity in iron-overloaded BDF1 mouse assessed as iron level in liver at 80 mg/kg, ip treated from day 8 to 13 after erythrocyte suspension injection on day 1, 3 and 5 by atomic absorption spectroscopic analysis; format: functional; settings: route intraperitoneal; outline: as §1
Mus musculus [7] = assay: Iron chelating activity in iron-overloaded BDF1 mouse assessed as iron level in liver at 40 mg/kg, ip treated from day 8 to 13 after erythrocyte suspension injection on day 1, 3 and 5 by atomic absorption spectroscopic analysis; format: functional; settings: route intraperitoneal; outline: as §1
Mus musculus [8] = assay: Iron chelating activity in iron-overloaded BDF1 mouse assessed as iron level in spleen at 40 mg/kg, ip treated from day 8 to 13 after erythrocyte suspension injection on day 1, 3 and 5 by atomic absorption spectroscopic analysis; format: functional; settings: route intraperitoneal; outline: as §1
Mus musculus [9] = assay: Iron chelating activity in iron-overloaded BDF1 mouse assessed as iron level in spleen at 80 mg/kg, ip treated from day 8 to 13 after erythrocyte suspension injection on day 1, 3 and 5 by atomic absorption spectroscopic analysis; format: functional; settings: route intraperitoneal; outline: as §1
Mus musculus [10] = assay: Iron chelating activity in iron-overloaded BDF1 mouse assessed as iron level in lung at 80 mg/kg, ip treated from day 8 to 13 after erythrocyte suspension injection on day 1, 3 and 5 by atomic absorption spectroscopic analysis; format: functional; settings: route intraperitoneal; outline: as §1
[11] = Iron chelating activity assessed as removal of iron from ferritin after 20 hrs by atomic absorption spectrophotometric analysis; format: physicochemical
Outline: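 Ferritin holding 1.34 mg total Fe was dialyzed at room temperature against 25.0 mL of 1.00 mM ligand solution. Iron in the dialysate was measured by atomic absorption spectroscopy at 20 h.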

Mus musculus [12] = assay: Iron chelating activity in iron-overloaded BDF1 mouse assessed as daily urinary iron level at 80 mg/kg, ip treated from day 8 to 13 after erythrocyte suspension injection on day 1, 3 and 5 by atomic absorption spectroscopic analysis; format: functional, Urine; settings: route intraperitoneal
Mus musculus [13] = assay: Iron chelating activity in iron-overloaded BDF1 mouse assessed as iron level in lung at 40 mg/kg, ip treated from day 8 to 13 after erythrocyte suspension injection on day 1, 3 and 5 by atomic absorption spectroscopic analysis; format: functional; settings: route intraperitoneal; outline: as §1
[14] = Binding affinity to Fe(NO3)3 assessed as stability constant at pH 7.4 after 1 hr; settings: pH 7.4, 1 h
Mus musculus [15] = assay: Iron chelating activity in iron-overloaded BDF1 mouse assessed as transferrin saturation at 80 mg/kg, ip treated from day 8 to 13 after erythrocyte suspension injection on day 1, 3 and 5 relative to control; format: functional; settings: route intraperitoneal; outline: as §2
Mus musculus [16] = assay: Iron chelating activity in iron-overloaded BDF1 mouse assessed as iron level in heart at 40 mg/kg, ip treated from day 8 to 13 after erythrocyte suspension injection on day 1, 3 and 5 by atomic absorption spectroscopic analysis; format: functional; settings: route intraperitoneal; outline: as §1
[17] = Binding affinity to Fe(NO3)3 assessed as stability constant at pH 7.5 after 1 hr; format: physicochemical; settings: pH 7.5, 1 h
[18] = Binding affinity to FeSO4 assessed as stability constant at pH 7.5 after 1 hr; format: physicochemical; settings: pH 7.5, 1 h

| Activity [1] [%] | Activity [4] | Activity [11] [µM] | Activity [14] | Activity [17] | Activity [18] | Compound | Activity (Mus musculus [2]) [µg] | Activity (Mus musculus [3]) [µg] | Activity (Mus musculus [5]) [%] | Activity (Mus musculus [6]) [µg] | Activity (Mus musculus [7]) [µg] | Activity (Mus musculus [8]) [µg] | Activity (Mus musculus [9]) [µg] | Activity (Mus musculus [10]) [µg] | Activity (Mus musculus [12]) [µg] | Activity (Mus musculus [13]) [µg] | Activity (Mus musculus [15]) [%] | Activity (Mus musculus [16]) [µg] |
| --- | --- | --- | --- | --- | --- | --- | --- | --- | --- | --- | --- | --- | --- | --- | --- | --- | --- | --- |
| 0.3 |  |  |  |  |  | N/C(S)=N/N=C/c1ccccn1 |  |  |  |  |  |  |  |  |  |  |  |  |
| 0.3 | > 17 | 1.4 | > 25 |  |  | NC(=S)N/N=C/c1cnccn1 | 9.4 | 1.1 | 58 | 156 | 171 | 16.7 | 14.6 | 16.1 | 1.1 | 15.4 | 44 | 9.2 |
| 0.4 |  | 48.8 |  | > 25 | > 17 | S=C([S-])N/N=C/c1cnccn1.[Na+] | 10.6 | 1.4 | 51 | 176 | 193 | 14 | 18.6 | 17.7 | 5.5 | 14.8 | 27 | 8.5 |
